Laboratory results: ChEMBL document CHEMBL2375255, “New quinazoline derivatives for telomeric G-quadruplex DNA: effects of an added phenyl group on quadruplex binding ability” (Eur J Med Chem, 2013)
The source made the active and inactive calls. The calls are words filed in the database; no cut-off is given here.

Legend:
Homo sapiens [1] = species on record: Homo sapiens; assay: Binding affinity to human telomeric G-quadruplex 5'-d(GGG[TTAGGG]3)-3' DNA assessed as change in melting temperature at 25 uM measured at 265 nM wavelength by circular dichroism spectroscopic analysis
Procedure, shortened: (§1)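 HTG21 in 10 mM Tris-HCl, pH 7.4, 60 mM KCl. CD melting profiles were read at 265 nm and at 290 nm, and ΔTm was determined from them.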

Homo sapiens [2] = species on record: Homo sapiens; assay: Binding affinity to human telomeric G-quadruplex 5'-d(GGG[TTAGGG]3)-3' DNA assessed as change in melting temperature at 25 uM measured at 290 nM wavelength by circular dichroism spectroscopic analysis; procedure, shortened: as §1
Homo sapiens [3] = species on record: Homo sapiens; assay: Binding affinity to human telomeric G-quadruplex 5'-d(GGG[TTAGGG]3)-3' DNA assessed as induction of conformation conversion from antiparallel to parallel type at 25 uM after 5 mins by circular dichroism spectroscopic analysis
[4] = Binding affinity to biotinylated duplex DNA (unknown origin) up to by surface plasmon resonance analysis
Procedure, shortened: (§2)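 SPR with a Neutravidin-coated sensor chip. Biotinylated duplex DNA and biotinylated HTG21 were folded in running buffer (50 mM Tris-HCl, 100 mM KCl, pH 7.4, 0.005% Tween20) and immobilized. A range of ligand concentrations was injected simultaneously over G-quadruplex, duplex and blank reference channels. Binding plots from sensorgrams gave equilibrium constants (KD).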

[5] = Binding affinity to human biotinylated telomeric G-quadruplex 5'-d(GGG[TTAGGG]3)-3' DNA by surface plasmon resonance analysis; procedure, shortened: as §2
[6] = Binding affinity to biotinylated duplex DNA (unknown origin) by surface plasmon resonance analysis; procedure, shortened: as §2
[7] = biological target: Telomerase reverse transcriptase (Homo sapiens, UniProt O14746); assay: Inhibition of telomerase in human HL60 cell extract by TRAP-LIG assay; design: species or system HL-60
Sequence of Telomerase reverse transcriptase (O14746 whole entry): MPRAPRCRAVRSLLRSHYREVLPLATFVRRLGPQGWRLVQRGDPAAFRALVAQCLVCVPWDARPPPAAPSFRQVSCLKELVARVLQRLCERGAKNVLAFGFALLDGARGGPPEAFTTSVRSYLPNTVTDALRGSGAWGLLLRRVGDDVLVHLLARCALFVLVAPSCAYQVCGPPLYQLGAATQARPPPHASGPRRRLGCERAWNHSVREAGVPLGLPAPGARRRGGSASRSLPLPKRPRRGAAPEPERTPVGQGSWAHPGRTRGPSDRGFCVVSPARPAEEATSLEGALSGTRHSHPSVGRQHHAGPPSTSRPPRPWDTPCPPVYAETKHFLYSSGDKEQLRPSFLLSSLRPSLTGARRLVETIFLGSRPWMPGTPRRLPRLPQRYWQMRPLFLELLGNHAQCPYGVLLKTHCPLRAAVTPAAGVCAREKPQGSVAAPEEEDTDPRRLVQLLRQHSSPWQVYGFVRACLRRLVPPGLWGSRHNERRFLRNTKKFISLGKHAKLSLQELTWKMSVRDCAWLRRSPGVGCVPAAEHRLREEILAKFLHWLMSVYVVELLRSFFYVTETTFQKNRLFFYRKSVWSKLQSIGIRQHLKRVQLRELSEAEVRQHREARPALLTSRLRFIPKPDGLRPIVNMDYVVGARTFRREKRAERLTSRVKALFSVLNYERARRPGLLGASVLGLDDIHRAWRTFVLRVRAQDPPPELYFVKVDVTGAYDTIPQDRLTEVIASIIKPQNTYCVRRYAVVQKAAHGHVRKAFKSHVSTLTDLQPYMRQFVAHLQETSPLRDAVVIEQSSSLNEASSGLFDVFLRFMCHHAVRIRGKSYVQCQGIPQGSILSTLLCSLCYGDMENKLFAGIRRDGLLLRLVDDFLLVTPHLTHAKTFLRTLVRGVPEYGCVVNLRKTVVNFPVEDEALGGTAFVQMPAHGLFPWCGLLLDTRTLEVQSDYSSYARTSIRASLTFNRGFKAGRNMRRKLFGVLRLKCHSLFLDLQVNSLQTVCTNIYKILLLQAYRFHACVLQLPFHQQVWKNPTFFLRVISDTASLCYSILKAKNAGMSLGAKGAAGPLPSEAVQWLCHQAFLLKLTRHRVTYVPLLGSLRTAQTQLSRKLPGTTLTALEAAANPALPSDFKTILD
Procedure, shortened: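 TRAP-LIG: compounds added to telomerase reaction mix containing HL60 cell extract. Ligand removed after enzyme incubation, before amplification. Purified extended products PCR-amplified for 35 cycles (94 °C 30 s, 61 °C 1 min, 72 °C 1 min). IC50 determined.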

Homo sapiens [8] = species on record: Homo sapiens; assay: Binding affinity to human biotinylated telomeric G-quadruplex 5'-d(GGG[TTAGGG]3)-3' DNA up to 20 uM by surface plasmon resonance analysis; procedure, shortened: as §2
HL-60 [9] = assay: Induction of senescence in human HL60 cells assessed as increase in proportion of enlarged and flattened cells at 1 uM after 12 days by senescence-associated beta-galactosidase activity based optical microscopic analysis; type: functional, cell-based
Procedure, shortened: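 HL60 cells treated continuously for 12 days; 0.1% DMSO as control. Cells fixed 15 min at room temperature in 2% formaldehyde/0.2% glutaraldehyde, then washed with PBS. Stained overnight at 37 °C with 1 mg/mL X-gal solution. Enlarged, flattened, stained cells viewed by optical microscopy.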

HL-60 [10] = assay: Binding affinity to G-quadruplex DNA in human HL60 cells assessed as telomere shortening at 1 uM after 12 days by restriction fragment length assay; type: cell-based
Procedure, shortened: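 HL60 cells exposed to ligand for 12 days. Genomic DNA digested with Hinf1/Rsa1, run on 0.8% agarose gel and transferred to nylon membrane. DNA fixed by baking at 120 °C for 20 min. Membrane hybridized with DIG-labelled telomeric-repeat probe, then detected with anti-DIG-alkaline phosphatase.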

HL-60 [11] = assay: Cytotoxicity against human HL60 cells at 0.5 to 1 uM treated every 3 days up to 12 days relative to control; type: functional, cell-based
HL-60 [12] = assay: Cytotoxicity against human HL60 cells after 48 hrs by MTT assay; type: functional, cell-based; details: HL-60, 48 h
Procedure, shortened: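 HL60 cells seeded at 1.0 × 10³ per well and exposed to a range of concentrations for 48 h at 37 °C, 5% CO₂. MTT (5 mg/mL) added for 4 h. Formazan dissolved in DMSO and OD read at 570 nm. Each dose tested in triplicate; IC50 derived from mean OD versus concentration curves.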

HL-60 [13] = assay: Binding affinity to G-quadruplex DNA in human HL60 cells assessed as telomere shortening at 0.01 to 1 uM after 12 days by restriction fragment length assay
HL-60 [14] = assay: Cytotoxicity against human HL60 cells treated every 3 days up to 12 days; type: functional, cell-based

| Structure (SMILES) | ΔTm (Homo sapiens [1]) [°C] | ΔTm (Homo sapiens [2]) [°C] | Activity (Homo sapiens [3]) | Kd [5] [µM] | further results |
| --- | --- | --- | --- | --- | --- |
| CN(C)CCCNc1nc(-c2ccccc2NC(=O)c2ccc(NC(=O)CN3CCOCC3)cc2)nc2ccccc12 | 11.9 | 4.7 | Active | – | – |
| CCN(CC)CC(=O)Nc1ccccc1-c1nc(NCCCN(C)C)c2ccccc2n1 | 2.1 | 0.7 | Active | – | – |
| CN(C)CCCNc1nc(-c2ccccc2NC(=O)c2ccc(NC(=O)CN3CCCC3)cc2)nc2ccccc12 | 21.4 | 11.7 | Active | – | – |
| CN(C)CCCNc1nc(-c2ccc(Cl)cc2NC(=O)c2ccc(NC(=O)CCN3CCN(C)CC3)cc2)nc2ccccc12 | > 28 | 3.4 | Active | 0.276 | Activity [4]: inactive |
| CN(C)CCCNc1nc(-c2ccccc2NC(=O)c2ccc(NC(=O)CN3CCN(C)CC3)cc2)nc2ccccc12 | 21.8 | 7.4 | Active | 2.75 | Kd [6]: 39.7 µM |
| CN(C)CCCNc1nc(-c2ccccc2NC(=O)c2ccc(NC(=O)CCN3CCOCC3)cc2)nc2ccccc12 | 15.3 | 8.2 | Active | – | – |
| CCN(CC)CCC(=O)Nc1ccc(C(=O)Nc2cc(Cl)ccc2-c2nc(NCCCN(C)C)c3ccccc3n2)cc1 | 21.9 | 2.8 | Active | 0.302 | Activity [4]: inactive |
| CN(C)CCCNc1nc(-c2ccccc2NC(=O)CCN2CCCC2)nc2ccccc12 | 8.7 | 3.6 | Active | – | – |
| CN(C)CCCNc1c2ccccc2nc2c1[nH]c1ccccc12 | 11.2 | 8 | inactive | 28 | Kd [6]: 5.02 µM |
| CN(C)CCCNc1nc(-c2ccc(Cl)cc2NC(=O)CCN2CCN(C)CC2)nc2ccccc12 | 14.4 | 4.4 | Active | – | – |
| CN(C)CCCNCCC(=O)Nc1ccccc1-c1nc(NCCCN(C)C)c2ccccc2n1 | 12.4 | 6.2 | Active | 3.36 | Kd [6]: 7.9 µM; IC50 [7]: > 50 µM |
| CCN(CC)CCC(=O)Nc1ccccc1-c1nc(NCCCN(C)C)c2ccccc2n1 | 8.2 | 2.5 | Active | – | – |
| CN(C)CCCNc1nc(-c2ccccc2NC(=O)CN2CCCC2)nc2ccccc12 | 7.3 | 2.6 | Active | – | – |
| CN(C)CCCNc1nc(-c2ccccc2NC(=O)CCN2CCOCC2)nc2ccccc12 | 4.3 | 0.9 | inactive | – | – |
| CN(C)CCCNc1nc(-c2ccccc2NC(=O)c2ccc(NC(=O)CCN3CCN(C)CC3)cc2)nc2ccccc12 | 21.7 | 8.2 | Active | 1.48 | Kd [6]: 13.2 µM |
| CN(C)CCCNc1nc(-c2ccccc2NC(=O)CCN2CCN(C)CC2)nc2ccccc12 | 8 | 2.1 | Active | – | Activity (Homo sapiens [8]): inactive |
| CCN(CC)CC(=O)Nc1ccc(C(=O)Nc2ccccc2-c2nc(NCCCN(C)C)c3ccccc3n2)cc1 | 21.6 | 11.6 | Active | 8.34 | Kd [6]: 11.9 µM |
| CN(C)CCCNc1nc(-c2ccccc2NC(=O)c2ccc(NC(=O)CCN3CCCC3)cc2)nc2ccccc12 | 18.7 | 4.6 | Active | – | – |
| CCN(CC)CCC(=O)Nc1ccc(C(=O)Nc2ccccc2-c2nc(NCCCN(C)C)c3ccccc3n2)cc1 | 19.6 | 5.4 | Active | 1.61 | Kd [6]: 22 µM |
| CN(C)CCCNc1nc(-c2ccc(Cl)cc2NC(=O)c2ccc(NC(=O)CCN3CCCC3)cc2)nc2ccccc12 | > 28 | 5.7 | Active | 0.227 | Activity [4]: inactive |
| CN(C)CCCNCCC(=O)Nc1ccc(C(=O)Nc2cc(Cl)ccc2-c2nc(NCCCN(C)C)c3ccccc3n2)cc1 | > 28 | 14.8 | Active | 0.379 | Activity (HL-60 [9]): Active; Activity (HL-60 [10]): Active; Activity [4]: inactive; Activity (HL-60 [11]): Active; IC50 (HL-60 [12]): 1.7 µM; Activity (HL-60 [13]): Active; Activity (HL-60 [14]): Dose-dependent effect; IC50 [7]: 2.3 µM |
| CN(C)CCCNc1nc(-c2ccccc2NC(=O)CN2CCOCC2)nc2ccccc12 | 0.5 | 0 | inactive | – | – |
| CN(C)CCCNc1nc(-c2ccccc2NC(=O)CN2CCN(C)CC2)nc2ccccc12 | 3.1 | 0.6 | inactive | – | Activity (Homo sapiens [8]): inactive |
| CN(C)CCCNCCC(=O)Nc1ccc(C(=O)Nc2ccccc2-c2nc(NCCCN(C)C)c3ccccc3n2)cc1 | > 28 | – | Active | 1.11 | Activity [4]: inactive; IC50 [7]: 30.9 µM |
| CN(C)CCCNc1nc(-c2ccc(Cl)cc2NC(=O)c2ccc(NC(=O)CCN3CCOCC3)cc2)nc2ccccc12 | 21.6 | 4.7 | Active | 3.06 | Activity [4]: inactive |
